Assay results: ChEMBL document CHEMBL1137243, “Design, synthesis, and antifungal activities in vitro of novel tetrahydroisoquinoline compounds based on the structure of lanosterol 14alpha-demethylase (CYP51) of fungi” (2006)
≈ marks a conversion by molar mass, not a printed value.

Key:
Format in all cases: functional
Cryptococcus neoformans = assay: Antifungal activity against Cryptococcus neoformans after 72 hrs
Method in brief: (§1)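 Broth serial-dilution MIC in 96-well plates per NCCLS recommendations. Medium: RPMI 1640 buffered with 0.165 M MOPS. Strains were from ATCC or clinical isolates. Compounds were dissolved in DMSO and serially diluted in growth medium. Yeasts were incubated at 35 °C, read at 24 h for Candida and 72 h for C. neoformans. MIC is the lowest concentration giving ≥80% growth inhibition versus control (turbidity).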

Microsporum canis = assay: Antifungal activity against Microsporum canis after 7 days; settings: 168 h
Method in brief: (§2)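 Dermatophytes were tested by NCCLS-based broth serial dilution in 96-well plates. Medium: RPMI 1640 with 0.165 M MOPS. Isolates were from ATCC or clinical sources. Compounds in DMSO were serially diluted in medium. Incubation was at 28 °C with the read at 7 days. MIC is the lowest concentration giving ≥80% turbidity reduction relative to the growth control.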

Aspergillus fumigatus = assay: Antifungal activity against Aspergillus fumigatus after 7 days; settings: 168 h
Method in brief: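 Filamentous-fungus MIC was determined by serial dilution in 96-well plates per NCCLS, using RPMI 1640 buffered with 0.165 M MOPS. Strains were ATCC or clinical isolates. Compounds in DMSO were diluted in growth medium. Growth was read at 7 days. MIC is the lowest concentration producing ≥80% inhibition of turbidity compared with control.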

Candida parapsilosis = assay: Antifungal activity against Candida parapsilosis after 24 hrs; settings: Lodderomyces parapsilosis; method in brief: as §1
Candida albicans = assay: Antifungal activity against Candida albicans after 24 hrs; method in brief: as §1
Trichophyton rubrum = assay: Antifungal activity against Trichophyton rubrum after 7 days; settings: 168 h; method in brief: as §2

SMILES | MIC80 (Cryptococcus neoformans) | MIC80 (Microsporum canis) | MIC80 (Aspergillus fumigatus) | MIC80 (Candida parapsilosis) | MIC80 (Candida albicans) | MIC80 (Trichophyton rubrum)
CCCCCCCCCCCCCCN1CCc2cc(O)c(O)cc2C1 | 6.25 µg/mL (≈ 17.3 µM) | 12.5 µg/mL (≈ 34.6 µM) | > 200 µg/mL | 50 µg/mL (≈ 138 µM) | 50 µg/mL (≈ 138 µM) | 25 µg/mL (≈ 69.1 µM)
CCCCCCCCCCCCCCCCN1CCc2cc(O)c(O)cc2C1 | 100 µg/mL (≈ 257 µM) | > 200 µg/mL | 200 µg/mL (≈ 513 µM) | 100 µg/mL (≈ 257 µM) | > 200 µg/mL | 200 µg/mL (≈ 513 µM)
CCCCCN1CCc2cc(O)c(O)cc2C1 | 100 µg/mL (≈ 425 µM) | > 200 µg/mL | > 200 µg/mL | 100 µg/mL (≈ 425 µM) | > 200 µg/mL | > 200 µg/mL
CCCCCCCN1CCc2cc(O)c(O)cc2C1 | 100 µg/mL (≈ 380 µM) | > 200 µg/mL | > 200 µg/mL | 100 µg/mL (≈ 380 µM) | > 200 µg/mL | > 200 µg/mL
OC(Cn1cncn1)(Cn1cncn1)c1ccc(F)cc1F [FLUCONAZOLE] | 6.25 µg/mL (≈ 20.4 µM) | 100 µg/mL (≈ 327 µM) | > 200 µg/mL | 50 µg/mL (≈ 163 µM) | 1.56 µg/mL (≈ 5.1 µM) | 25 µg/mL (≈ 81.6 µM)
CCCCCCCCCCN1CCc2cc(O)c(O)cc2C1 | 3.12 µg/mL (≈ 10.2 µM) | 12.5 µg/mL (≈ 40.9 µM) | 50 µg/mL (≈ 164 µM) | 12.5 µg/mL (≈ 40.9 µM) | 100 µg/mL (≈ 327 µM) | 3.12 µg/mL (≈ 10.2 µM)
CCCCCCN1CCc2cc(O)c(O)cc2C1 | 100 µg/mL (≈ 401 µM) | > 200 µg/mL | > 200 µg/mL | 100 µg/mL (≈ 401 µM) | > 200 µg/mL | > 200 µg/mL
CCCCCCCCN1CCc2cc(O)c(O)cc2C1 | 100 µg/mL (≈ 360 µM) | 50 µg/mL (≈ 180 µM) | > 200 µg/mL | 100 µg/mL (≈ 360 µM) | > 200 µg/mL | 50 µg/mL (≈ 180 µM)
CCCCCCCCCCCCN1CCc2cc(O)c(O)cc2C1 | 6.25 µg/mL (≈ 18.7 µM) | 12.5 µg/mL (≈ 37.5 µM) | 50 µg/mL (≈ 150 µM) | 50 µg/mL (≈ 150 µM) | 50 µg/mL (≈ 150 µM) | 12.5 µg/mL (≈ 37.5 µM)
CCCCCCCCCN1CCc2cc(O)c(O)cc2C1 | 25 µg/mL (≈ 85.8 µM) | 50 µg/mL (≈ 172 µM) | 200 µg/mL (≈ 686 µM) | 25 µg/mL (≈ 85.8 µM) | 200 µg/mL (≈ 686 µM) | 12.5 µg/mL (≈ 42.9 µM)
